Test results taken from ChEMBL document CHEMBL5653609, “Ack1-mediated androgen receptor phosphorylation modulates radiation resistance in castration-resistant prostate cancer” (J Biol Chem, 2012).
The source made the active and inactive calls. The calls are words filed in the database; no cut-off is given here.

Assays:
[1] = Toxicity in mouse assessed as change in body weight; conditions: in vivo
How it was run: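 Body weight of castrated nude mice bearing LNCaP-caAck xenografts tracked during dosing at 4 mg/kg per injection (day 7, then days 11–27 every 4 days) versus DMSO-injected controls; morbidity also noted.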

[2] = biological target: Mitogen-activated protein kinase kinase kinase 8 (Homo sapiens, UniProt P41279); experiment: Inhibition of MAP3K8 (unknown origin) in the presence of [33P]ATP by kinase hotspot assay
[3] = biological target: DNA-dependent protein kinase catalytic subunit (Homo sapiens, UniProt P78527); experiment: Inhibition of DNA-PK (unknown origin) in the presence of [33P]ATP by kinase hotspot assay
[4] = biological target: Serine/threonine-protein kinase mTOR (Homo sapiens, UniProt P42345); experiment: Inhibition of mTOR (unknown origin) in the presence of [33P]ATP by kinase hotspot assay
[5] = biological target: RAF proto-oncogene serine/threonine-protein kinase (Homo sapiens, UniProt P04049); experiment: Inhibition of RAF1 (unknown origin) in the presence of [33P]ATP by kinase hotspot assay
[6] = biological target: Tyrosine-protein kinase ABL1 (Homo sapiens, UniProt P00519); experiment: Inhibition of ABL1 (unknown origin) in the presence of [33P]ATP by kinase hotspot assay
Activated CDC42 kinase 1 = Activated CDC42 kinase 1 (Homo sapiens, UniProt Q07912); experiment: Inhibition of Ack1 (unknown origin) in the presence of [33P]ATP by kinase hotspot assay
[7] = biological target: RAC-alpha serine/threonine-protein kinase (Homo sapiens, UniProt P31749); experiment: Inhibition of AKT1 (unknown origin) in the presence of [33P]ATP by kinase hotspot assay
[8] = biological target: RAC-gamma serine/threonine-protein kinase (Homo sapiens, UniProt Q9Y243); experiment: Inhibition of AKT3 (unknown origin) in the presence of [33P]ATP by kinase hotspot assay
[9] = biological target: Tyrosine-protein kinase receptor UFO (Homo sapiens, UniProt P30530); experiment: Inhibition of AXL (unknown origin) in the presence of [33P]ATP by kinase hotspot assay
[10] = biological target: Tyrosine-protein kinase BTK (Homo sapiens, UniProt Q06187); experiment: Inhibition of BTK (unknown origin) in the presence of [33P]ATP by kinase hotspot assay
[11] = biological target: Serine/threonine-protein kinase Chk1 (Homo sapiens, UniProt O14757); experiment: Inhibition of CHK1 (unknown origin) in the presence of [33P]ATP by kinase hotspot assay
LNCaP [12] = experiment: Antitumor activity against irradiated human LNCaP-caAck FLAG-tagged KD ATM expressing cells xenografted mouse assessed as inhibition of tumor growth at 4 mg/kg on day 12; assay type: functional, organism-based
How it was run: (§1)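 Castrated male nude mice received LNCaP-caAck cells transfected with FLAG-tagged kinase-dead or wild-type ATM constructs (CMV promoter), irradiated 1.5 Gy before injection. Inhibitor 4 mg/kg per injection starting day 12 after cell injection, then on days 15, 19, 23 and 27; n = 5 mice per group; tumor growth followed.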

[13] = biological target: Receptor tyrosine-protein kinase erbB-2 (Homo sapiens, UniProt P04626); experiment: Inhibition of HER2 (unknown origin) in the presence of [33P]ATP by kinase hotspot assay
[14] = biological target: Mitogen-activated protein kinase 3 (Homo sapiens, UniProt P27361); experiment: Inhibition of ERK1 (unknown origin) in the presence of [33P]ATP by kinase hotspot assay
[15] = biological target: Glycogen synthase kinase-3 alpha (Homo sapiens, UniProt P49840); experiment: Inhibition of GSK3alpha (unknown origin) in the presence of [33P]ATP by kinase hotspot assay
[16] = biological target: Insulin-like growth factor 1 receptor (Homo sapiens, UniProt P08069); experiment: Inhibition of IGF1R (unknown origin) in the presence of [33P]ATP by kinase hotspot assay
[17] = biological target: Inhibitor of nuclear factor kappa-B kinase subunit alpha (Homo sapiens, UniProt O15111); experiment: Inhibition of IKKalpha (unknown origin) in the presence of [33P]ATP by kinase hotspot assay
Insulin receptor = Insulin receptor (Homo sapiens, UniProt P06213); experiment: Inhibition of IR (unknown origin) in the presence of [33P]ATP by kinase hotspot assay
[18] = biological target: Tyrosine-protein kinase JAK2 (Homo sapiens, UniProt O60674); experiment: Inhibition of JAK2 (unknown origin) in the presence of [33P]ATP by kinase hotspot assay
[19] = biological target: Vascular endothelial growth factor receptor 2 (Homo sapiens, UniProt P35968); experiment: Inhibition of VEGFR2 (unknown origin) in the presence of [33P]ATP by kinase hotspot assay
[20] = biological target: Tyrosine-protein kinase Lck (Homo sapiens, UniProt P06239); experiment: Inhibition of LCK (unknown origin) in the presence of [33P]ATP by kinase hotspot assay
[21] = biological target: Platelet-derived growth factor receptor alpha (Homo sapiens, UniProt P16234); experiment: Inhibition of PDGFRalpha (unknown origin) in the presence of [33P]ATP by kinase hotspot assay
[22] = biological target: Phosphatidylinositol 4,5-bisphosphate 3-kinase catalytic subunit alpha isoform (Homo sapiens, UniProt P42336); experiment: Inhibition of PI3Kalpha (unknown origin) in the presence of [33P]ATP by kinase hotspot assay
[23] = biological target: Phosphatidylinositol 4,5-bisphosphate 3-kinase catalytic subunit beta isoform (Homo sapiens, UniProt P42338); experiment: Inhibition of PI3Kbeta (unknown origin) in the presence of [33P]ATP by kinase hotspot assay
[24] = biological target: Serine/threonine-protein kinase pim-1 (Homo sapiens, UniProt P11309); experiment: Inhibition of PIM1 (unknown origin) in the presence of [33P]ATP by kinase hotspot assay
[25] = biological target: Serine/threonine-protein kinase Sgk1 (Homo sapiens, UniProt O00141); experiment: Inhibition of SGK1 (unknown origin) in the presence of [33P]ATP by kinase hotspot assay
[26] = biological target: Tyrosine-protein kinase receptor TYRO3 (Homo sapiens, UniProt Q06418); experiment: Inhibition of TYRO3 (unknown origin) in the presence of [33P]ATP by kinase hotspot assay
Wee1-like protein kinase = Wee1-like protein kinase (Homo sapiens, UniProt P30291); experiment: Inhibition of WEE1 (unknown origin) in the presence of [33P]ATP by kinase hotspot assay
LNCaP [27] = experiment: Induction of cell cycle arrest in human LNCaP cells with IR-induced DNA damage assessed as reduction in proportion of cells at G2 phase at 5 uM incubated for 24 hrs in the presence of 5 Gy by PI-staining-based flow cytometry analysis; assay type: functional; design: scale not given: the % may be the effect or the level left
How it was run: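 LNCaP cells left untreated, given 5 Gy x-ray, inhibitor (5 μm, 24 h), or both; harvested 16 h after irradiation. Nuclei processed with trypsin, trypsin inhibitor/RNase A, then propidium iodide; DNA content of 20,000 cells by flow cytometry, cell cycle modelled. Three independent experiments.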

LNCaP [28] = experiment: Induction of cell cycle arrest in human LNCaP cells with IR-induced DNA damage assessed as high number of cells with DSBs at 5 uM after 5 hrs in the presence of 15 Gy by flow cytometry analysis; assay type: functional, cell-based
LNCaP [29] = experiment: Induction of cell cycle arrest in human LNCaP cells with IR-induced DNA damage assessed as reduction in number of cells at G2 phase at 10 uM incubated for 24 hrs in the presence of 5 Gy by PI-staining-based flow cytometry analysis; assay type: functional
How it was run: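 LNCaP cells given 5 Gy x-ray alone or with agent (10 μm, 24 h). Propidium iodide staining and flow cytometric DNA content analysis of cell cycle phases; performed in triplicate.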

LNCaP [30] = experiment: Antitumor activity against unirradiated human LNCaP-caAck expressing cells xenografted mouse assessed as reduction in tumor growth at 4 mg/kg on 7th day; assay type: functional; design: scale not given: the % may be the effect or the level left
How it was run: (§2)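 LNCaP-caAck cells (2 × 10⁶), unirradiated or irradiated 1.5 Gy, in PBS/Matrigel 1:1, injected subcutaneously into flanks of castrated male nude mice. Inhibitor 4 mg/kg per injection on day 7 post-implantation, then days 11, 15, 19, 23, 27; DMSO control; n = 8 per group. Caliper tumor volumes twice weekly; two independent experiments.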

LNCaP [31] = experiment: Antitumor activity against irradiated human LNCaP-caAck expressing cells xenografted mouse assessed as reduction in tumor growth at 4 mg/kg on 7th day; assay type: functional, organism-based; how it was run: as §2
LNCaP [32] = experiment: Antitumor activity against irradiated human LNCaP-caAck expressing cells xenografted mouse assessed as reduction in ATM expression level at 4 mg/kg on 7th day by immunohistochemical staining; assay type: functional, organism-based
How it was run: (§3)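 Irradiated (1.5 Gy) LNCaP-caAck xenografts in castrated nude mice dosed 4 mg/kg from day 7 (DMSO control) were excised, fixed, paraffin-embedded and sectioned. Sections stained with H&E, or for ATM by IHC: citrate pH 6.0 retrieval at 95 °C 30 min, rabbit monoclonal ATM antibody 1:300 overnight 4 °C, biotin secondary/streptavidin-peroxidase, DAB, hematoxylin counterstain.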

LNCaP [33] = experiment: Antitumor activity against irradiated human LNCaP-caAck expressing cells xenografted mouse assessed as necrosis at 4 mg/kg on 7th day by Hematoxylin and eosin staining; assay type: functional, organism-based; how it was run: as §3
LNCaP [34] = experiment: Antitumor activity against irradiated human LNCaP-caAck FLAG-tagged wild-type ATM expressing cells xenografted mouse assessed as inhibition of tumor growth at 4 mg/kg on day 12; assay type: functional, organism-based; how it was run: as §1
[35] = biological target: Tyrosine-protein kinase Lyn (Homo sapiens, UniProt P07948)

Chain of RAF proto-oncogene serine/threonine-protein kinase (P04049 whole entry): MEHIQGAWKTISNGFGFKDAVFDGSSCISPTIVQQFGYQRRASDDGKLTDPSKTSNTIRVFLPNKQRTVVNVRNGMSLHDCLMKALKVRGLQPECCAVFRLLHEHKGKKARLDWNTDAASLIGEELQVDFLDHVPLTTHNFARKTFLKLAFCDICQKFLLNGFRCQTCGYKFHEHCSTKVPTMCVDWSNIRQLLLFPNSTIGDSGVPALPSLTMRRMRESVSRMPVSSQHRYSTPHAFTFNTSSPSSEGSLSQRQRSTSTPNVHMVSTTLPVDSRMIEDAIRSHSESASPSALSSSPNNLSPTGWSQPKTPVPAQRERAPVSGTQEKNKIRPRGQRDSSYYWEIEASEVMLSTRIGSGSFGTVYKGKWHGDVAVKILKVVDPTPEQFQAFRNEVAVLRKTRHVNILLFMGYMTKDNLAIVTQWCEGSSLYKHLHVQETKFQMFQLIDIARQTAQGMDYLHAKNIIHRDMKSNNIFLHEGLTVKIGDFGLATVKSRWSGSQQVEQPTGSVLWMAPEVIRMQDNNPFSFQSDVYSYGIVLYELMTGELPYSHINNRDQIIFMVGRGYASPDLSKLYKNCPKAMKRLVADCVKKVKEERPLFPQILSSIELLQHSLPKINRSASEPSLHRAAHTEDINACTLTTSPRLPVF
Chain of DNA-dependent protein kinase catalytic subunit (P78527 whole entry): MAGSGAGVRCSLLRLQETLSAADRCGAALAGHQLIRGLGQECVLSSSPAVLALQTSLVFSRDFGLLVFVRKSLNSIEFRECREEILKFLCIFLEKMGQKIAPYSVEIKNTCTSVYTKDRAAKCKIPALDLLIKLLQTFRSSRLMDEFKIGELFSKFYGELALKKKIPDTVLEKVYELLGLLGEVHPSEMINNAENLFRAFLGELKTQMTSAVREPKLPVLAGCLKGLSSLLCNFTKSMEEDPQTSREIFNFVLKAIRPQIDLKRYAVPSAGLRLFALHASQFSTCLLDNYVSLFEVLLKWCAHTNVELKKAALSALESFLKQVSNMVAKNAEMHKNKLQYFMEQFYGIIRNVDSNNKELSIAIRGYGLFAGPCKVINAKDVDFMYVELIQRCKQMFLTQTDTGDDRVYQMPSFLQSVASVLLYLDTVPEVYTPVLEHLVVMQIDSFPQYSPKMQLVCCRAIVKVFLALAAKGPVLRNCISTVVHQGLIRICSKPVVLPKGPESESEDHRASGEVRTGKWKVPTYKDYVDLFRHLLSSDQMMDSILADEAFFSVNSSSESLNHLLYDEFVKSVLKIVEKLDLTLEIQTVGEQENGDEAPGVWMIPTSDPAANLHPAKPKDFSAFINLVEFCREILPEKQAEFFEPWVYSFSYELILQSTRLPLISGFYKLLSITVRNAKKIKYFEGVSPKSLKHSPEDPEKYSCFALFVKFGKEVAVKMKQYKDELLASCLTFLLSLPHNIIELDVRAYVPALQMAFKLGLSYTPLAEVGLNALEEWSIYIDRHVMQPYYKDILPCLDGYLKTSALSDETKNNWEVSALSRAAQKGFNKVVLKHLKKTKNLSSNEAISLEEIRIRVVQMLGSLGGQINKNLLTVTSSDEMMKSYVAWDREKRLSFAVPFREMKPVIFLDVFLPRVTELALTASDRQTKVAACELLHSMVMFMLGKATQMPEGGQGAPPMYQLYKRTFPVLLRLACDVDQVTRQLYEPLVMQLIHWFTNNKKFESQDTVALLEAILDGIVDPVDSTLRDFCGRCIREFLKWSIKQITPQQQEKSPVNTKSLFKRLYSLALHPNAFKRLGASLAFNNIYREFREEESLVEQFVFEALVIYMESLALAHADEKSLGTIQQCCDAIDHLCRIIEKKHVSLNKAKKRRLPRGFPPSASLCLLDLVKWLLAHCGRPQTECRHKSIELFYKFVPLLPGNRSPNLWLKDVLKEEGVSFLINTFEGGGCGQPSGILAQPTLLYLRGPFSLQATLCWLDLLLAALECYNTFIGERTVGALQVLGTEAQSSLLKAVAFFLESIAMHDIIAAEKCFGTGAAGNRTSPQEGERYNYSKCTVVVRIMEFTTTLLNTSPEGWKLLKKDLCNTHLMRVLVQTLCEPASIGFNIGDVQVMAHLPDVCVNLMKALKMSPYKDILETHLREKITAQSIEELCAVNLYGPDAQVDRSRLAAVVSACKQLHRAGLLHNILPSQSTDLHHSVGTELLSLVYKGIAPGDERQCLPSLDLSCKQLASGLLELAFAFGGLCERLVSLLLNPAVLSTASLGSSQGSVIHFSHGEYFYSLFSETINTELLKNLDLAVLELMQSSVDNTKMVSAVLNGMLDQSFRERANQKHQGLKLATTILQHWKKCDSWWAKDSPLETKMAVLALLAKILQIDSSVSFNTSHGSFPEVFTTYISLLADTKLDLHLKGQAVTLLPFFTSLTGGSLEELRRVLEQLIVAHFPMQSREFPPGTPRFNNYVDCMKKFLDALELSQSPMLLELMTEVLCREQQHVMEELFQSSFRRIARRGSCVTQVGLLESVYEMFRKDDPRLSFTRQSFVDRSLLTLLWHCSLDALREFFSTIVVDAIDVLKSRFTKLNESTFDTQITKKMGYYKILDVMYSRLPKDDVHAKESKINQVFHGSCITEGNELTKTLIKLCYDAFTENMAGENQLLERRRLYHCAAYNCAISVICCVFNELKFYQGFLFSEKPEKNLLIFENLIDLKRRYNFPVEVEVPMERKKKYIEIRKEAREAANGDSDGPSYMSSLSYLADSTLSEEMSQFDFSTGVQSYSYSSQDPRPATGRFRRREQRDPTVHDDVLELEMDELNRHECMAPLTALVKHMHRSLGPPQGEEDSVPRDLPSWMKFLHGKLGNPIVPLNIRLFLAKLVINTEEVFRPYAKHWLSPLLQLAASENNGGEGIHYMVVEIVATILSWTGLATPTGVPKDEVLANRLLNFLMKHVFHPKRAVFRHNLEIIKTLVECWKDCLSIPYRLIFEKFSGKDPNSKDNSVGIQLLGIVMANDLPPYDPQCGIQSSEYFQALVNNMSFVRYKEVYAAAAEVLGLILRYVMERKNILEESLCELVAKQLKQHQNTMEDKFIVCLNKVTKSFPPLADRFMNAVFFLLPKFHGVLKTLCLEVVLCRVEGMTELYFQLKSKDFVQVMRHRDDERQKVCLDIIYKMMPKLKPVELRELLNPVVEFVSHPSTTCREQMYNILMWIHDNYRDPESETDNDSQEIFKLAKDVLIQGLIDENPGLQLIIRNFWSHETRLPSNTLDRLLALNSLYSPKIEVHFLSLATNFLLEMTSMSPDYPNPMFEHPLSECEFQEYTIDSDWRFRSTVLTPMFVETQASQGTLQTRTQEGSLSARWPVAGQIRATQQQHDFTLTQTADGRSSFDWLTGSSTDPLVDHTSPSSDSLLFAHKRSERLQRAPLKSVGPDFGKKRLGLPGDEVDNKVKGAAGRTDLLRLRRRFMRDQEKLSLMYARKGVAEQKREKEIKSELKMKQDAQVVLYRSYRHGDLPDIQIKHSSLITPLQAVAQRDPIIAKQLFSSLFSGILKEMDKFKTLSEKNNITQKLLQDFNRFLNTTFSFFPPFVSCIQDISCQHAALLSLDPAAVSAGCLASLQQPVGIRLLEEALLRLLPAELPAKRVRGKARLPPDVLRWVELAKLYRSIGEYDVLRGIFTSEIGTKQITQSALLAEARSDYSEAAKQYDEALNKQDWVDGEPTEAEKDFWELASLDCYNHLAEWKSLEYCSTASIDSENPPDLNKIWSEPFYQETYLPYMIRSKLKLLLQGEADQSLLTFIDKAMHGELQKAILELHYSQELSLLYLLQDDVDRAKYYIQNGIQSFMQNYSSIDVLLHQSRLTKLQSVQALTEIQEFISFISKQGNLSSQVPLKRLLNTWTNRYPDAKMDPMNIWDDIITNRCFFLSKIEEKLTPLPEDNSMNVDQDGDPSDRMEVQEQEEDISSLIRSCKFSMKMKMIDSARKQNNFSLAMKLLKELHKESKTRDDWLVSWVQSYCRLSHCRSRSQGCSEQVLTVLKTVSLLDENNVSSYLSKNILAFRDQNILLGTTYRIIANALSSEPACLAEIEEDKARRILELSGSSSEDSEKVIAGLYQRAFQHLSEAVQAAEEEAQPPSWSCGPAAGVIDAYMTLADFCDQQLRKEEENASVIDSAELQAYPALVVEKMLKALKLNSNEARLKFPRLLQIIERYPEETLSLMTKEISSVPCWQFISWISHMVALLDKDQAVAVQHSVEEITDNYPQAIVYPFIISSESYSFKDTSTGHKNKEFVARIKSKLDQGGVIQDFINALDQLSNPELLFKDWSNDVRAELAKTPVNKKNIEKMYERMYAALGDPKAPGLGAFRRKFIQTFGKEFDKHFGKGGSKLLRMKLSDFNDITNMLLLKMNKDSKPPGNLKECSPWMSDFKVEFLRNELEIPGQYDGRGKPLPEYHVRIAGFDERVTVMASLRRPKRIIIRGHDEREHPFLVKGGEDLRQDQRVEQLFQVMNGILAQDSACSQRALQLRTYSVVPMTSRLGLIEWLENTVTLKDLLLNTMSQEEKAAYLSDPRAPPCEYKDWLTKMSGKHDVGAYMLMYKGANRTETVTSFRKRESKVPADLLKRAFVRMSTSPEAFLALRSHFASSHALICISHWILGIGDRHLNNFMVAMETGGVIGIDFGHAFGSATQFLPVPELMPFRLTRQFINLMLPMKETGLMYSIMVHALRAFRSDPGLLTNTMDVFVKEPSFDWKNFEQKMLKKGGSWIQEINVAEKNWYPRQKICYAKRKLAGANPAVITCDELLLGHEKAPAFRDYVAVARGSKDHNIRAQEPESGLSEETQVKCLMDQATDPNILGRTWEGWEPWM
Chain of Mitogen-activated protein kinase 3 (P27361 whole entry): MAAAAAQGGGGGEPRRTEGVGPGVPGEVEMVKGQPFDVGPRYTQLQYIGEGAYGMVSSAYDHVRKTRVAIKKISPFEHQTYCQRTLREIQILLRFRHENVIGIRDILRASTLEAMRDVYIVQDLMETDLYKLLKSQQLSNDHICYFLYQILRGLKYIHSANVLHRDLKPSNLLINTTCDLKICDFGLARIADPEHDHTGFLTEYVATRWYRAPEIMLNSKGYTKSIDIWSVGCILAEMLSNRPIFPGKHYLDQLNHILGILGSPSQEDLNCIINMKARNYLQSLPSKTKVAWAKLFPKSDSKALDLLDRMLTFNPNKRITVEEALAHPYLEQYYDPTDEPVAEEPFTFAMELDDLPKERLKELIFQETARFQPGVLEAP

For `C[S+](C)[O-]` [DIMETHYL SULFOXIDE], the Activity [1] was “Non-Toxic”.
In the case of `CN[C@@H]1C[C@H]2O[C@@](C)([C@@H]1OC)n1c3ccccc3c3c4c(c5c6ccccc6n2c5c31)C(=O)NC4` [STAUROSPORINE], the IC50 ([2]; read-out: IC50) is reported as over 20 µM, the IC50 [3] is reported as “Not Active” and the IC50 [4] is reported as “Not Active”. For the same compound, the IC50 [5] was “Not Active”.
In the case of `c1ccc(-c2oc3ncnc(NC[C@@H]4CCCO4)c3c2-c2ccccc2)cc1`, the IC50 [6] is reported as 706 nM, the IC50 (Activated CDC42 kinase 1) is reported as 21.6 nM and the IC50 [7] is reported as “Not Active”. The IC50 [8] was “Not Active”, the IC50 [9] was “Not Active” and the IC50 [10] was 872 nM. The IC50 [11] was “Not Active”, the IC50 [2] was “Not Active” and the IC50 [3] was “Not Active”. The inhibition (LNCaP [12]) was “Active”, the IC50 [13] was “Not Active” and the IC50 [14] was “Not Active”. The IC50 [15] was “Not Active”, the IC50 [16] was “Not Active” and the IC50 [17] was “Not Active”. For the same compound, the IC50 (Insulin receptor) was “Not Active”, the IC50 [18] was “Not Active” and the IC50 [19] was “Not Active”. The IC50 [20] was 432 nM, the IC50 [4] was “Not Active” and the IC50 [21] was “Not Active”. For the same compound, the IC50 [22] was “Not Active”, the IC50 [23] was “Not Active” and the IC50 [24] was “Not Active”. The IC50 [5] was “Not Active”, the IC50 [25] was “Not Active” and the IC50 [26] was “Not Active”. For the same compound, the IC50 (Wee1-like protein kinase) was “Not Active”, the Activity (LNCaP [27]) was 38% and the Activity (LNCaP [28]) was “Active”. For the same compound, the Activity (LNCaP [29]) was “Active”, the Activity (LNCaP [30]) was about 50% and the Activity (LNCaP [31]) was “Active”. For the same compound, the Activity (LNCaP [32]) was “Active”, the Activity (LNCaP [33]) was “Active” and the inhibition (LNCaP [34]) was “inactive”. The Activity [1] was “Non-Toxic” and the IC50 [35] was 347 nM.
With `O=c1cc(-c2cccc3c2Sc2ccccc2S3)oc(N2CCOCC2)c1` the Activity (LNCaP [29]) was “Active”.
